# Measurements as given in ChEMBL document CHEMBL4422685, “Design, synthesis and evaluation of a series of 5-methoxy-2,3-naphthalimide derivatives as AcrB inhibitors for the reversal of bacterial resistance” (Bioorg Med Chem Lett, 2019).
# The source made the active and inactive calls. No cut-off for these calls is given here.
# Legend:
# [1] = Solubility of the compound in DMSO; format: physicochemical
# [2] = system: Escherichia coli; assay: Antimicrobial activity against AcrB deficient Escherichia coli; format: functional
# [3] = target: T1, Multidrug efflux pump subunit AcrB (Escherichia coli (strain K12)) (UniProt P31224); assay: Inhibition of AcrB in wild-type drug-resistant Escherichia coli […] assessed as potentiation of tetraphenyl phosphonium chloride-induced antimicrobial activity by measuring tetraphenyl phosphonium chloride MIC at 64 ug/ml by checkerboard titration method (reference value: 1024 ug/ml)
# T1 sequence (whole entry): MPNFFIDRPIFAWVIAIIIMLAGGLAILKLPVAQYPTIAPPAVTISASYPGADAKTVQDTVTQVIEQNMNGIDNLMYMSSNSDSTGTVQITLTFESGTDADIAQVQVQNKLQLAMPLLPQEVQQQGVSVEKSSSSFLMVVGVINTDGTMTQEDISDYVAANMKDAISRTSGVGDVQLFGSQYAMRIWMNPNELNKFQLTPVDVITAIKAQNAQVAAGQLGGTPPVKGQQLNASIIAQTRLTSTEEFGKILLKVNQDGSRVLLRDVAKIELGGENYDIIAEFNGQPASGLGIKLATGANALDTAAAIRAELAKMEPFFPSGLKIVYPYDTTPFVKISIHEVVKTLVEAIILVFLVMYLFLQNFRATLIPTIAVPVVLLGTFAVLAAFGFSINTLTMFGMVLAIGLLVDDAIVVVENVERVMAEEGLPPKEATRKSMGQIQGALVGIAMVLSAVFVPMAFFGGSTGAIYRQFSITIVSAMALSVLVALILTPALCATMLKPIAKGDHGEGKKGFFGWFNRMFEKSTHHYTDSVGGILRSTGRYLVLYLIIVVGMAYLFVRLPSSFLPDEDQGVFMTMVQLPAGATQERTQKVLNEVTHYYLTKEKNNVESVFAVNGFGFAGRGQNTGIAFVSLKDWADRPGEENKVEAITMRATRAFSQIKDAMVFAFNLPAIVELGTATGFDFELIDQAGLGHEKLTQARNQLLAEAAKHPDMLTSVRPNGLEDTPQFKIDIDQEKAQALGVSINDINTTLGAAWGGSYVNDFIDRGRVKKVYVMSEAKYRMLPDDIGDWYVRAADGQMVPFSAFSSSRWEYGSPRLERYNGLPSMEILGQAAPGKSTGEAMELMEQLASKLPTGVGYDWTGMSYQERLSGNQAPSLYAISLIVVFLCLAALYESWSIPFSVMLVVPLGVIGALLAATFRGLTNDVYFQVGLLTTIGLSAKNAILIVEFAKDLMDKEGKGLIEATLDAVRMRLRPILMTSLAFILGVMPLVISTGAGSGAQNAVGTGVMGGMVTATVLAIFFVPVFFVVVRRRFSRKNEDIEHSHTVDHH
# [4] = target: T1, Multidrug efflux pump subunit AcrB (Escherichia coli (strain K12)); assay: Inhibition of AcrB in wild-type drug-resistant Escherichia coli […] assessed as potentiation of erythromycin-induced antimicrobial activity by measuring erythromycin MIC at 128 ug/ml by checkerboard titration method (reference value: 64 ug/ml)
# [5] = system: Escherichia coli; assay: Induction of Escherichia coli outer membrane permeabilization assessed as increase in nitrocefin hydrolysis at 128 ug/ml by spectroscopic method; format: organism-based
# [6] = target: T1, Multidrug efflux pump subunit AcrB (Escherichia coli (strain K12)); assay: Inhibition of AcrB in wild-type drug-resistant Escherichia coli […] assessed as potentiation of levofloxacin-induced antimicrobial activity by measuring levofloxacin MIC at 64 ug/ml by checkerboard titration method (reference value: 0.063 ug/ml)
# [7] = system: Escherichia coli; assay: Toxicity against AcrB deficient Escherichia coli AcrB lacking at 128 ug/ml; format: organism-based; conditions: in vivo
# Method in brief: (§1)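 MIC determination against wild-type resistant E. coli BW25113 and an isogenic acrB-deleted strain; highest concentration tested 128 mg/L.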
# [8] = target: T1, Multidrug efflux pump subunit AcrB (Escherichia coli (strain K12)); assay: Inhibition of AcrB in wild-type drug-resistant Escherichia coli […] assessed as potentiation of levofloxacin-induced antimicrobial activity by measuring levofloxacin MIC at 8 ug/ml by checkerboard titration method (reference value: 0.063 ug/ml)
# [9] = target: T1, Multidrug efflux pump subunit AcrB (Escherichia coli (strain K12)); assay: Inhibition of AcrB in wild-type drug-resistant Escherichia coli […] assessed as potentiation of chloramphenicol-induced antimicrobial activity by measuring chloramphenicol MIC at 32 ug/ml by checkerboard titration method (Rvb =16 ug/ml)
# [10] = target: T1, Multidrug efflux pump subunit AcrB (Escherichia coli (strain K12)); assay: Inhibition of AcrB in wild-type drug-resistant Escherichia coli […] assessed as potentiation of erythromycin-induced antimicrobial activity by measuring erythromycin MIC at 32 ug/ml by checkerboard titration method (reference value: 64 ug/ml)
# [11] = target: T1, Multidrug efflux pump subunit AcrB (Escherichia coli (strain K12)); assay: Inhibition of AcrB in wild-type drug-resistant Escherichia coli […] assessed as potentiation of levofloxacin-induced antimicrobial activity by measuring levofloxacin MIC at 16 ug/ml by checkerboard titration method (reference value: 0.063 ug/ml)
# [12] = target: T1, Multidrug efflux pump subunit AcrB (Escherichia coli (strain K12)); assay: Inhibition of AcrB in wild-type drug-resistant Escherichia coli […] assessed as potentiation of erythromycin-induced antimicrobial activity by measuring erythromycin MIC at 8 ug/ml by checkerboard titration method (reference value: 64 ug/ml)
# [13] = target: T1, Multidrug efflux pump subunit AcrB (Escherichia coli (strain K12)); assay: Inhibition of AcrB in wild-type drug-resistant Escherichia coli […] assessed as potentiation of tetraphenyl phosphonium chloride-induced antimicrobial activity by measuring tetraphenyl phosphonium chloride MIC at 8 ug/ml by checkerboard titration method (reference value: 1024 ug/ml)
# [14] = target: T1, Multidrug efflux pump subunit AcrB (Escherichia coli (strain K12)); assay: Inhibition of AcrB in wild-type drug-resistant Escherichia coli […] assessed as potentiation of tetraphenyl phosphonium chloride-induced antimicrobial activity by measuring tetraphenyl phosphonium chloride MIC at 16 ug/ml by checkerboard titration method (reference value: 1024 ug/ml)
# [15] = target: T1, Multidrug efflux pump subunit AcrB (Escherichia coli (strain K12)); assay: Inhibition of AcrB in wild-type drug-resistant Escherichia coli […] assessed as potentiation of chloramphenicol-induced antimicrobial activity by measuring chloramphenicol MIC at 8 ug/ml by checkerboard titration method (Rvb =16 ug/ml)
# [16] = target: T1, Multidrug efflux pump subunit AcrB (Escherichia coli (strain K12)); assay: Inhibition of AcrB in wild-type drug-resistant Escherichia coli […] assessed as potentiation of levofloxacin-induced antimicrobial activity by measuring levofloxacin MIC at 128 ug/ml by checkerboard titration method (reference value: 0.063 ug/ml)
# [17] = target: T1, Multidrug efflux pump subunit AcrB (Escherichia coli (strain K12)); assay: Inhibition of AcrB in wild-type drug-resistant Escherichia coli […] assessed as potentiation of levofloxacin-induced antimicrobial activity by measuring levofloxacin MIC at 32 ug/ml by checkerboard titration method (reference value: 0.063 ug/ml)
# [18] = target: T1, Multidrug efflux pump subunit AcrB (Escherichia coli (strain K12)); assay: Inhibition of AcrB in wild-type drug-resistant Escherichia coli […] assessed as reduction in glucose-induced nile red efflux at 200 uM by fluorescence assay
# Method in brief: (§2)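 E. coli cells (wild-type resistant with active pump, acrB-deleted, or wild-type plus compound) preloaded with Nile Red before fluorescence recording. Efflux triggered at 100 s by adding 0.2% glucose. Fluorescence traces followed; experiments with different cell batches on three different days.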
# [19] = target: T1, Multidrug efflux pump subunit AcrB (Escherichia coli (strain K12)); assay: Inhibition of AcrB in wild-type drug-resistant Escherichia coli […] assessed as potentiation of erythromycin-induced antimicrobial activity by measuring erythromycin MIC at 16 ug/ml by checkerboard titration method (reference value: 64 ug/ml)
# [20] = target: T1, Multidrug efflux pump subunit AcrB (Escherichia coli (strain K12)); assay: Inhibition of AcrB in wild-type drug-resistant Escherichia coli […] assessed as potentiation of erythromycin-induced antimicrobial activity by measuring erythromycin MIC at 64 ug/ml by checkerboard titration method (reference value: 64 ug/ml)
# [21] = target: T1, Multidrug efflux pump subunit AcrB (Escherichia coli (strain K12)); assay: Inhibition of AcrB in wild-type drug-resistant Escherichia coli BW2113 assessed as potentiation of chloramphenicol-induced antimicrobial activity by measuring chloramphenicol MIC at 16 ug/ml by checkerboard titration method (Rvb =16 ug/ml)
# [22] = target: T1, Multidrug efflux pump subunit AcrB (Escherichia coli (strain K12)); assay: Inhibition of AcrB in wild-type drug-resistant Escherichia coli […] assessed as potentiation of chloramphenicol-induced antimicrobial activity by measuring chloramphenicol MIC at 128 ug/ml by checkerboard titration method (Rvb =16 ug/ml)
# [23] = system: Escherichia coli; assay: Toxicity against wild-type drug-resistant Escherichia coli […] at 128 ug/ml; format: organism-based; conditions: in vivo; method in brief: as §1
# [24] = target: T1, Multidrug efflux pump subunit AcrB (Escherichia coli (strain K12)); assay: Inhibition of AcrB in wild-type drug-resistant Escherichia coli […] assessed as potentiation of tetraphenyl phosphonium chloride-induced antimicrobial activity by measuring tetraphenyl phosphonium chloride MIC at 128 ug/ml by checkerboard titration method (reference value: 1024 ug/ml)
# [25] = target: T1, Multidrug efflux pump subunit AcrB (Escherichia coli (strain K12)); assay: Inhibition of AcrB in wild-type drug-resistant Escherichia coli […] assessed as potentiation of tetraphenyl phosphonium chloride-induced antimicrobial activity by measuring tetraphenyl phosphonium chloride MIC at 32 ug/ml by checkerboard titration method (reference value: 1024 ug/ml)
# [26] = target: T1, Multidrug efflux pump subunit AcrB (Escherichia coli (strain K12)); assay: Inhibition of AcrB in wild-type drug-resistant Escherichia coli […] assessed as potentiation of chloramphenicol-induced antimicrobial activity by measuring chloramphenicol MIC at 64 ug/ml by checkerboard titration method (Rvb =16 ug/ml)
# [27] = target: T1, Multidrug efflux pump subunit AcrB (Escherichia coli (strain K12)); assay: Inhibition of AcrB in wild-type drug-resistant Escherichia coli […] assessed as reduction in glucose-induced nile red efflux at 500 uM by fluorescence assay; method in brief: as §2
smiles,measurement,setting,value
COc1cccc2cc3c(cc12)C(=O)N(Cc1ccc(C)cc1)C3=O,solubility,[1],Insoluble
C[C@H]1COc2c(N3CCN(C)CC3)c(F)cc3c(=O)c(C(=O)O)cn1c23.C[C@H]1COc2c(N3CCN(C)CC3)c(F)cc3c(=O)c(C(=O)O)cn1c23.O [LEVOFLOXACIN],MIC,[2],0.0039 µg/mL
COc1cccc2cc3c(cc12)C(=O)N(Cc1ccc(F)cc1)C3=O,solubility,[1],Insoluble
COc1cccc2cc3c(cc12)C(=O)N(C(C)(C)C)C3=O,MIC,[3],1020 µg/mL
same,MIC,[4],32 µg/mL
same,Activity,[5],Non-Toxic
same,MIC,[6],0.063 µg/mL
same,Activity,[7],Non-Toxic
same,MIC,[8],0.063 µg/mL
same,MIC,[9],16 µg/mL
same,MIC,[10],64 µg/mL
same,MIC,[11],0.063 µg/mL
same,MIC,[12],64 µg/mL
same,MIC,[13],1020 µg/mL
same,MIC,[14],1020 µg/mL
same,MIC,[15],16 µg/mL
same,MIC,[16],0.063 µg/mL
same,MIC,[17],0.063 µg/mL
same,inhibition,[18],Active
same,MIC,[19],64 µg/mL
same,MIC,[20],32 µg/mL
same,MIC,[21],16 µg/mL
same,MIC,[22],16 µg/mL
same,Activity,[23],Non-Toxic
same,MIC,[24],512 µg/mL
same,MIC,[25],1020 µg/mL
same,MIC,[26],16 µg/mL
same,inhibition,[27],100%
COc1cccc2cc3c(cc12)C(=O)N(CCc1ccc(F)cc1)C3=O,solubility,[1],Insoluble
COc1cccc2cc3c(cc12)C(=O)N(CCc1ccccc1Cl)C3=O,solubility,[1],Insoluble
COc1cccc2cc3c(cc12)C(=O)N(Cc1ccccc1Cl)C3=O,MIC,[3],1020 µg/mL
same,MIC,[4],32 µg/mL
same,MIC,[6],0.063 µg/mL
same,Activity,[7],Non-Toxic
same,MIC,[8],0.063 µg/mL
same,MIC,[9],16 µg/mL
same,MIC,[10],64 µg/mL
same,MIC,[11],0.063 µg/mL
same,MIC,[12],64 µg/mL
same,MIC,[13],1020 µg/mL
same,MIC,[14],1020 µg/mL
same,MIC,[15],16 µg/mL
same,MIC,[16],0.063 µg/mL
same,MIC,[17],0.063 µg/mL
same,MIC,[19],64 µg/mL
same,MIC,[20],64 µg/mL
same,MIC,[21],16 µg/mL
same,MIC,[22],16 µg/mL
same,Activity,[23],Non-Toxic
same,MIC,[24],512 µg/mL
same,MIC,[25],1020 µg/mL
same,MIC,[26],16 µg/mL
COc1cccc2cc3c(cc12)C(=O)N(c1ccc(C(C)C)cc1)C3=O,solubility,[1],Insoluble
COc1ccccc1N1C(=O)c2cc3cccc(OC)c3cc2C1=O,solubility,[1],Insoluble
COc1cccc2cc3c(cc12)C(=O)N(Cc1ccc(Cl)cc1)C3=O,solubility,[1],Insoluble
COc1cccc(N2C(=O)c3cc4cccc(OC)c4cc3C2=O)c1,solubility,[1],Insoluble
COc1cccc2cc3c(cc12)C(=O)N(c1ccccc1C(F)(F)F)C3=O,solubility,[1],Insoluble
[Cl-].c1ccc([P+](c2ccccc2)(c2ccccc2)c2ccccc2)cc1 [TETRAPHENYLPHOSPHONIUM CHLORIDE],MIC,[2],32 µg/mL
COc1cccc2cc3c(cc12)C(=O)N(c1cccc(C)c1)C3=O,solubility,[1],Insoluble
CCc1ccc(N2C(=O)c3cc4cccc(OC)c4cc3C2=O)cc1,solubility,[1],Insoluble
CC[C@H]1OC(=O)[C@H](C)[C@@H](O[C@H]2C[C@@](C)(OC)[C@@H](O)[C@H](C)O2)[C@H](C)[C@@H](O[C@@H]2O[C@H](C)C[C@H](N(C)C)[C@H]2O)[C@](C)(O)C[C@@H](C)C(=O)[C@H](C)[C@@H](O)[C@]1(C)O [ERYTHROMYCIN],MIC,[2],64 µg/mL
CCCCc1ccc(N2C(=O)c3cc4cccc(OC)c4cc3C2=O)cc1,solubility,[1],Insoluble
